We go through one compound from ChEMBL document CHEMBL2010769, “Synthesis and antiviral activity of 6-deoxycyclopropavir, a new prodrug of cyclopropavir” (Bioorg Med Chem, 2012).

Series [1] has as its system Murid betaherpesvirus 1. Put plainly: Antiviral activity against MCMV infected in BALB/c mouse assessed as decrease in virus-induced mortality at 16.7 mg/kg, po qd for 5 days administered 48 hrs after viral infection (reference value: 100%). In kind it is functional. Further details: scale not given: the % may be the effect or the level left. The essentials: (§1)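 Female BALB/c mice (3 weeks, 15/group) were inoculated ip with MCMV Smith at about LD90. Oral dosing of 0.2 mL in 0.4% CMC ran once daily for 5 days, starting 24 or 48 h post-inoculation. Mice were observed daily for 21 days. Mortality was compared with CMC placebo by Fisher's exact test.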

Series [2] has as its system Mus musculus. The series is described as follows: Toxicity in BALB/c mouse assessed as ruffled coat appearance at 5.6 mg/kg, po qd for 5 days relative to control. In kind it is organism-based. Further details: dose 5.6 mg/kg, route oral. Conditions: in vivo, 120 h. The essentials:
(§2)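 Uninfected female BALB/c mice, 3 weeks old, in groups of 5. Compound suspended in 0.4% carboxymethylcellulose and given orally in 0.2 mL once daily for 5 days at 50, 16.7 or 5.6 mg/kg. Mean group body weight tracked over days 1–5 plus day 6 recovery. Clinical signs (ruffled coat, behaviour) were observed. Comparison was with vehicle-treated or untreated mice.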

Series [3] relates to Mus musculus. Put plainly: Toxicity in BALB/c mouse assessed as ruffled coat appearance at 50 mg/kg, po qd for 5 days relative to control. More on the design: dose 50 mg/kg, route oral. In kind it is organism-based. Conditions: in vivo, 120 h. The essentials: as §2
The next series relates to Human gammaherpesvirus 4. The series is described as follows: Antiviral activity against Epstein-Barr virus infected in Akata cells by DNA hybridization assay. In kind it is functional, organism-based. Conditions: human gammaherpesvirus 4, Akata.
In series [4] the test system is Human betaherpesvirus 5. Put plainly: Antiviral activity against HCMV Toledo infected in human thymus/liver tissue xenografted in SCID mouse assessed as decrease in viral infection at 6.25 mg/kg, po qd for 28 days measured on day 35 by RT-PCR analysis (reference value: 67%). In kind it is functional, strain Toledo. More on the design: scale not given: the % may be the effect or the level left. (Xenograft models place foreign cells or tissue in a host animal.)

The test system of series [5] is Human betaherpesvirus 5. The series is described as follows: Antiviral activity against HCMV Toledo infected in human thymus/liver tissue xenografted in SCID mouse assessed as decrease in viral infection at 6.25 mg/kg, po qd for 21 days by RT-PCR analysis (reference value: 92%). More on the design: scale not given: the % may be the effect or the level left. The series is classed as functional, strain Toledo.

Series [6] has as its system Murid betaherpesvirus 1. Put plainly: Antiviral activity against MCMV infected in BALB/c mouse assessed as decrease in virus-induced mean day of death at 50 mg/kg, po qd for 5 days administered 24 hrs after viral infection (reference value: 4.9 +/- 0.7 days). In kind it is functional.
The nature of series [7]: Prodrug activation assessed as cyclopropavir formation in presence of cow milk xanthine oxidase. Conditions: cattle. In a few lines: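 Cow-milk xanthine oxidase, 0.4 units, acting on 0.07 mM substrate in 0.05 M Na2HPO4, pH 7.5, at room temperature. Conversion followed continuously at 304 nm. UV spectra were taken before enzyme addition (T = 0) and at 720 min and matched against authentic parent and product.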

Series [8] deals with Mus musculus. Put plainly: Toxicity in BALB/c mouse assessed as ruffled coat appearance at 16.7 mg/kg, po qd for 5 days relative to control. The series is classed as organism-based. Further details: dose 16.7 mg/kg, route oral. The following applies: in vivo, 120 h. In a few lines: as §2
Series [9] relates to Human betaherpesvirus 5. The series is described as follows: Antiviral activity against HCMV Toledo infected in human thymus/liver tissue xenografted in SCID mouse assessed as decrease in viral infection at 12.5 mg/kg, po qd for 28 days by RT-PCR analysis (reference value: 92%). The series is classed as functional, strain Toledo. Further details: scale not given: the % may be the effect or the level left.

Another series has as its system Vaccinia virus. The series is described as follows: Antiviral activity against Vaccinia virus infected in HFF assessed as reduction in virus induced cytopathic effect at 100 uM. The following applies: Orthopoxvirus vaccinia. The series is classed as functional, organism-based. A general note: Damage to the host cells serves as the signal in cytopathic effect assays.

Series [10] concerns Murid betaherpesvirus 1. Put plainly: Antiviral activity against MCMV infected in BALB/c mouse assessed as decrease in virus-induced mortality at 5.6 mg/kg, po qd for 5 days administered 24 hrs after viral infection (reference value: 67%). More on the design: scale not given: the % may be the effect or the level left. In kind it is functional. The essentials: as §1
Series [11] in a line: Cytotoxicity against HFF. Conditions: human, HFF cells. The series is classed as cell-based.
Series [12] relates to Mus musculus. Put plainly: Toxicity in BALB/c mouse assessed as body weight loss at 5.6 mg/kg, po qd for 5 days relative to control. In kind it is organism-based. More on the design: dose 5.6 mg/kg, route oral. The following applies: in vivo, 120 h. In a few lines:
as §2

Series [13] deals with Human betaherpesvirus 5. Put plainly: Antiviral activity against HCMV Toledo infected in human thymus/liver tissue xenografted in SCID mouse assessed as decrease in viral infection at 12.5 mg/kg, po qd for 21 days by RT-PCR analysis (reference value: 92%). In kind it is functional, strain Toledo. More on the design: scale not given: the % may be the effect or the level left.

Series [14] deals with Human betaherpesvirus 5. The series is described as follows: Antiviral activity against HCMV Toledo infected in human thymus/liver tissue xenografted in SCID mouse assessed as mean log10 genome equivalents/animal at 12.5 mg/kg, po qd for 21 days by RT-PCR analysis (reference value: 3.82 +/- 1.24). The series is classed as functional, strain Toledo.
For series [15], the system named is Human betaherpesvirus 5. Put plainly: Antiviral activity against HCMV Toledo infected in human thymus/liver tissue xenografted in SCID mouse assessed as mean log10 genome equivalents/animal at 12.5 mg/kg, po qd for 14 days by RT-PCR analysis (reference value: 3.50 +/- 0.878). The series is classed as functional, strain Toledo.

Calls of active or inactive are those of the source. The rule behind the calls is not given here.

Take `Nc1ncc2ncn(/C=C3/CC3(CO)CO)c2n1`: the Activity with Murid betaherpesvirus 1 [1] is 7%; in the series on Mus musculus [2], “Non-toxic”; with Mus musculus [3] it was “Non-toxic”; in the series with Human betaherpesvirus 5 [4], 100%; with Human betaherpesvirus 5 [5], 92%; in the series on Murid betaherpesvirus 1 [6] it was 8.3 days. For the same compound, the Activity entry with Mus musculus [8] is given as “Non-toxic”; with Human betaherpesvirus 5 [9] it was 50%; in the series with Murid betaherpesvirus 1 [10], 7%; in the series on Mus musculus [12], “Non-toxic”; in the series on Human betaherpesvirus 5 [13], 82%; in the series on Human betaherpesvirus 5 [14] it was 2.94. In the series with Human betaherpesvirus 5 [15], the Activity came out at 3.03. Moreover, a half-maximal response with Human gammaherpesvirus 4 (EC50) required 27 µM. Further, in [7], the Drug metabolism entry is given as “Active”. Besides, the result in the series on Vaccinia virus was inactive. Further, the CC50 (as a rule, the concentration that lowers cell viability or growth by half) in series [11] is more than 100 µM.
